Results published in ChEMBL document CHEMBL2021927, “Synthesis and evaluation of the cytotoxicities of tetraindoles: observation that the 5-hydroxy tetraindole (SK228) induces G₂ arrest and apoptosis in human breast cancer cells” (J Med Chem, 2012).

How the values were obtained:
MDA-MB-231 [1] = test: Growth inhibition of human MDA-MB-231 cells at 20 uM after 48 hrs by MTT assay; format: functional; details: MDA-MB-231, 48 h, read-out: GI
Outline: (§1)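 MTT viability assay with 48 h exposure at a single 20 μM concentration. Result given as percent inhibition of cell growth; n = 3.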

MDA-MB-231 [2] = test: Growth inhibition of human MDA-MB-231 cells after 48 hrs by MTT assay; format: functional, cell-based; details: MDA-MB-231, 48 h
MCF7 [3] = test: Growth inhibition of human MCF7 cells after 48 hrs by MTT assay; format: functional, cell-based; details: MCF7, 48 h
MCF7 [4] = test: Growth inhibition of human MCF7 cells at 20 uM after 48 hrs by MTT assay; format: functional; details: MCF7, 48 h, read-out: GI; outline: as §1

`Oc1ccc2[nH]cc(C(c3cccc(C(c4c[nH]c5ccc(O)cc45)c4c[nH]c5ccc(O)cc45)c3)c3c[nH]c4ccc(O)cc34)c2c1` gave an inhibition of growth at 20 µM (MDA-MB-231 [1]) of 0%, an IC50 (MDA-MB-231 [2]) greater than 20 µM and an IC50 (MCF7 [3]) of 17.8 µM.
In the case of `c1ccc2c3c([nH]c2c1)Cc1c([nH]c2ccccc12)Cc1c([nH]c2ccccc12)Cc1c([nH]c2ccccc12)C3`, the IC50 (MDA-MB-231 [2]) is reported as 1 µM and the IC50 (MCF7 [3]) is reported as 1.3 µM.
With `COc1ccc2[nH]cc(C(c3ccc(C(c4c[nH]c5ccc(OC)cc45)c4c[nH]c5ccc(OC)cc45)cc3)c3c[nH]c4ccc(OC)cc34)c2c1` the inhibition of growth at 20 µM (MDA-MB-231 [1]) was 3%, the inhibition of growth at 20 µM (MCF7 [4]) was 43% and the IC50 (MDA-MB-231 [2]) was greater than 20 µM. For the same compound, the IC50 (MCF7 [3]) was greater than 20 µM.
`Brc1ccc2[nH]cc(C(c3ccc(C(c4c[nH]c5ccc(Br)cc45)c4c[nH]c5ccc(Br)cc45)cc3)c3c[nH]c4ccc(Br)cc34)c2c1` gave an inhibition of growth at 20 µM (MDA-MB-231 [1]) of 5%, an inhibition of growth at 20 µM (MCF7 [4]) of 25% and an IC50 (MDA-MB-231 [2]) greater than 20 µM. For the same compound, the IC50 (MCF7 [3]) was greater than 20 µM.
`c1cc(C(c2c[nH]c3ccccc23)c2c[nH]c3ccccc23)cc(C(c2c[nH]c3ccccc23)c2c[nH]c3ccccc23)c1` showed an inhibition of growth at 20 µM (MCF7 [4]) of 32%, an IC50 (MDA-MB-231 [2]) of 24.3 µM and an IC50 (MCF7 [3]) greater than 20 µM.
`Oc1ccc2[nH]cc(C(c3ccc(C(c4c[nH]c5ccc(O)cc45)c4c[nH]c5ccc(O)cc45)cc3)c3c[nH]c4ccccc34)c2c1` (stereo not drawn) gave an IC50 (MDA-MB-231 [2]) of 7.8 µM and an IC50 (MCF7 [3]) of 6.3 µM.
In the case of `Oc1ccc2[nH]cc(C(c3ccc(C(c4c[nH]c5ccccc45)c4c[nH]c5ccccc45)cc3)c3c[nH]c4ccccc34)c2c1` (stereo not drawn), the IC50 (MDA-MB-231 [2]) is reported as 13.9 µM and the IC50 (MCF7 [3]) is reported as 12.6 µM.
For `Nc1ccc2[nH]cc(C(c3ccc(C(c4c[nH]c5ccc(N)cc45)c4c[nH]c5ccc(N)cc45)cc3)c3c[nH]c4ccc(N)cc34)c2c1`, the inhibition of growth at 20 µM (MDA-MB-231 [1]) was 35%, the inhibition of growth at 20 µM (MCF7 [4]) was 25% and the IC50 (MDA-MB-231 [2]) was greater than 20 µM. For the same compound, the IC50 (MCF7 [3]) was greater than 20 µM.
In the case of `c1ccc(C(c2c[nH]c3ccccc23)c2c[nH]c3ccccc23)c(Oc2ccccc2C(c2c[nH]c3ccccc23)c2c[nH]c3ccccc23)c1`, the inhibition of growth at 20 µM (MDA-MB-231 [1]) is reported as 8%, the inhibition of growth at 20 µM (MCF7 [4]) is reported as 48% and the IC50 (MDA-MB-231 [2]) is reported as greater than 20 µM. It also gave an IC50 (MCF7 [3]) greater than 20 µM.
`Oc1ccc2[nH]cc(C(c3ccc(C(c4c[nH]c5ccccc45)c4c[nH]c5ccccc45)cc3)c3c[nH]c4ccc(O)cc34)c2c1` gave an inhibition of growth at 20 µM (MDA-MB-231 [1]) of 36%, an inhibition of growth at 20 µM (MCF7 [4]) of 23% and an IC50 (MDA-MB-231 [2]) greater than 20 µM. It also gave an IC50 (MCF7 [3]) greater than 20 µM.
`Oc1ccc2c(C(c3ccc(C(c4c[nH]c5cc(O)ccc45)c4c[nH]c5cc(O)ccc45)cc3)c3c[nH]c4cc(O)ccc34)c[nH]c2c1` was tested, and the inhibition of growth at 20 µM (MDA-MB-231 [1]) was 16%, the inhibition of growth at 20 µM (MCF7 [4]) was 0% and the IC50 (MDA-MB-231 [2]) was greater than 20 µM. For the same compound, the IC50 (MCF7 [3]) was greater than 20 µM.
`c1ccc2c(Cc3c[nH]c4ccccc34)c[nH]c2c1` [ARUNDINE] gave an IC50 (MDA-MB-231 [2]) of 10 µM and an IC50 (MCF7 [3]) of 50 µM.
Compound `c1ccc2c(C(c3ccc(C(c4c[nH]c5ccccc45)c4c[nH]c5ccccc45)cc3)c3c[nH]c4ccccc34)c[nH]c2c1` has an IC50 (MDA-MB-231 [2]) of 9.8 µM and an IC50 (MCF7 [3]) of 16.1 µM.
`N#Cc1ccc2[nH]cc(C(c3ccc(C(c4c[nH]c5ccc(C#N)cc45)c4c[nH]c5ccc(C#N)cc45)cc3)c3c[nH]c4ccc(C#N)cc34)c2c1` was tested, and the inhibition of growth at 20 µM (MDA-MB-231 [1]) was 8%, the IC50 (MDA-MB-231 [2]) was greater than 20 µM and the IC50 (MCF7 [3]) was 9.5 µM.
`c1ccc2c(C(c3ccc(C(c4c[nH]c5ccccc45)c4c[nH]c5ccccc45)s3)c3c[nH]c4ccccc34)c[nH]c2c1` gave an inhibition of growth at 20 µM (MDA-MB-231 [1]) of 36%, an inhibition of growth at 20 µM (MCF7 [4]) of 34% and an IC50 (MDA-MB-231 [2]) greater than 20 µM. For the same compound, the IC50 (MCF7 [3]) was greater than 20 µM.
`Brc1ccc2[nH]cc(C(c3ccc(C(c4c[nH]c5ccccc45)c4c[nH]c5ccccc45)cc3)c3c[nH]c4ccc(Br)cc34)c2c1` was tested, and the inhibition of growth at 20 µM (MDA-MB-231 [1]) was 8%, the inhibition of growth at 20 µM (MCF7 [4]) was 17% and the IC50 (MDA-MB-231 [2]) was greater than 20 µM. The IC50 (MCF7 [3]) was greater than 20 µM.
Compound `c1ccc2c(C3CCCC(c4c[nH]c5ccccc45)(c4c[nH]c5ccccc45)C3)c[nH]c2c1` (stereo not drawn) has an IC50 (MDA-MB-231 [2]) of 20.1 µM and an IC50 (MCF7 [3]) of 19.8 µM.
